The results in this text go back to ChEMBL document CHEMBL4190353, “Synthesis, structure-activity relationships and preliminary mechanism of action of novel water-soluble 4-quinolone-3-carboxamides as antiproliferative agents” (Eur J Med Chem, 2017).

Calls of active or inactive are those of the source. The calls are words filed in the database; no cut-off is given here.

The subject of test [1] is HCT-116. The test is described as follows: Induction of apoptosis in human HCT116 cells assessed as necrotic cells level incubated for 48 hrs by Annexin V-FITC/PI staining based cytometry (reference value: 0.2%). The class given is functional.
The test system of test [2] is HCT-116. The test can be described thus: Inhibition of colony formation of Bax-/- human HCT116 cells at 4 to 16 uM incubated for 24 hrs by crystal violet staining based photography. The class given is functional, cell-based. In a few lines:
(§1)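 Cells (HCT116, RKO, HCT116 p53-/-, HCT116 Bax-/-) seeded at 300 per well in 12-well plates for 48 h, then treated 24 h. Drug medium replaced with fresh medium; about 10 days later colonies stained 15 min with crystal violet, photographed and counted. Run in triplicate.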

Test [3] has as its system HCT-116. The test can be described thus: Induction of apoptosis in human HCT116 cells assessed as late apoptotic cells level at 2 uM incubated for 24 hrs by Annexin V-FITC/PI staining based cytometry (reference value: 0.5%). Format: functional.
For test [4], the system named is HCT-116. The test is described as follows: Induction of apoptosis in Bax-/- human HCT116 cells assessed as viable cells level pre-incubated with 20 uM pan-caspase inhibitor Z-VAD-FMK for 5 hrs followed by compound addition and further incubated for 48 hrs by Annexin V-FITC/PI staining based cytometry (reference value: 92.9%). The class given is functional.
Test [5] has as its system HCT-116. The test can be described thus: Induction of apoptosis in human HCT116 cells assessed as viable cells level pre-incubated with 20 uM pan-caspase inhibitor Z-VAD-FMK for 5 hrs followed by compound addition and further incubated for 48 hrs by Annexin V-FITC/PI staining based cytometry (reference value: 98.7%). The class given is functional.
Test [6] concerns HCT-116. The test is described as follows: Inhibition of colony formation of human HCT116 cells pre-treated with 7.5 mM L-NAC for 2 hrs followed by 16 to 32 uM compound addition and further incubated for 24 hrs and measured after 10 days post dose in fresh medium by crystal violet staining based photography. The class given is functional, cell-based. The gist of the method: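 HCT116 seeded at about 300 per well in 12-well plates and grown 2 h. Pre-treated 2 h with H2O, 7.5 mM L-NAC or GSH, then exposed to compound for 24 h. Colonies grown 10 days in fresh medium, stained with crystal violet and counted. Triplicate wells.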

In test [7] the test system is HCT-116. The test is described as follows: Inhibition of colony formation of human HCT116 cells incubated for 24 hrs by crystal violet staining based photography. The class given is functional, cell-based. The gist of the method:
as §1

For test [8], the system named is HCT-116. The test is described as follows: Induction of apoptosis in Bax-/- human HCT116 cells assessed as increase in cleaved PARP level incubated for 48 hrs by Western blot method. The class given is functional, cell-based. The gist of the method: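 Lysates were made in SDS buffer (2% SDS, 50 mM Tris-HCl pH 6.8) and quantified by BCA. Equal protein was run on 10% SDS-PAGE and transferred to PVDF. Membranes were blocked in 5% milk, probed overnight at 4 °C for cleaved PARP (1:1000) with GAPDH (1:5000), and detected with HRP secondary antibody and ECL.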

For test [9], the system named is HCT-116. The test is described as follows: Cytotoxicity against Bax-/- human HCT116 cells assessed as reduction in cell viability incubated for 24 hrs by CCK8 assay. The class given is functional, cell-based. In a few lines:
(§2)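 Cells were seeded at 3×10^4 per well, grown 24 h, then exposed to increasing concentrations for 24 h. CCK-8 reagent was added for 1 h at 37 °C and absorbance was read at 450 nm. Cells were kept in McCoy's 5A with 10% FBS, and n=3.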
On the technique in general: Tetrazolium assays rely on reduction of a dye to a coloured formazan, in cell work by metabolically active cells.

Test [10] has as its system HCT-116. The test is described as follows: Cytotoxicity in human HCT116 cells assessed as reduction in cell viability pre-treated with 7.5 mM L-NAC followed by 16 to 32 uM compound addition and further incubated for 24 hrs by CCK8 assay. Format: functional, cell-based. The gist of the method:
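HCT116 cells were pretreated with H2O, 7.5 mM L-NAC or 7.5 mM GSH, then exposed to 4, 16 or 32 µM for 24 h. Viability was read by CCK-8, with 1 h reagent incubation at 37 °C and absorbance at 450 nm. n=3.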

The test system of a further test is HeLa. The test can be described thus: Cytotoxicity against human HeLa cells assessed as reduction in cell viability incubated for 24 hrs by MTT assay. Format: functional, cell-based. The gist of the method: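 Cells were kept in McCoy's 5A with 10% fetal bovine serum, streptomycin and 100 units·mL⁻¹ penicillin at 37 °C under 5% CO₂/95% air. Viability was read by MTT optical density. IC50 is the concentration that lowers optical density by 50% relative to untreated cells. Values are means with SD of at least three independent determinations.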

Test [11] concerns HCT-116. The test can be described thus: Cytotoxicity against p53-/- human HCT116 cells assessed as reduction in cell viability incubated for 24 hrs by CCK8 assay. Format: functional, cell-based. In a few lines:
as §2

For test [12], the system named is HCT-116. The test can be described thus: Induction of apoptosis in Bax-/- human HCT116 cells assessed as late apoptotic cells level at 4 uM incubated for 48 hrs by Annexin V-FITC/PI staining based cytometry (reference value: 0.2%). Format: functional. In a few lines: (§3)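 Cells were plated at 5×10^5 per well and treated once 80% confluent. After trypsinisation and two washes in ice-cold PBS (pH 7.4), cells were stained with Annexin V-FITC and PI for 15 min at room temperature in the dark. Analysis was by flow cytometry. The legend gives vehicle or 4 µM for the p53-/- and Bax-/- lines.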

Test [13] relates to HCT-116. The test is described as follows: Induction of apoptosis in p53-/- human HCT116 cells assessed as late apoptotic cells level at 4 uM incubated for 48 hrs by Annexin V-FITC/PI staining based cytometry (reference value: 0.1%). The class given is functional. The gist of the method: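 HCT116 p53-/- cells (Vogelstein line) in McCoy's 5A with 10% FBS, 37 °C, 5% CO2. Seeded at 5×10^5 in 6-well plates, treated with vehicle or 4 μM at 80% confluence. After treatment, trypsinised, washed twice in ice-cold PBS pH 7.4, and stained in binding buffer with Annexin V-FITC and PI for 15 min at room temperature in the dark. Read by flow cytometry.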

Test [14] deals with HCT-116. The test can be described thus: Induction of apoptosis in human HCT116 cells assessed as increase in cleaved PARP level pre-treated with 7.5 mM L-NAC for 6 hrs followed by 4 to 8 uM compound addition and further incubated for 24 hrs by Western blot method. The class given is functional, cell-based. The gist of the method: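 HCT116 cells were pretreated with H2O or 7.5 mM L-NAC for 6 h, then exposed to 0, 4 or 8 µM for 24 h. Lysates were made in SDS buffer and run on 10% SDS-PAGE. Blots were probed for cleaved PARP (1:1000) with GAPDH (1:5000) as control, and detected by ECL.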
Background: Immunoblotting shows a protein as a band on a membrane.

Test [15] concerns HCT-116. The test is described as follows: Induction of apoptosis in human HCT116 cells assessed as G1 phase cells level at 2 uM incubated for 24 hrs by […]PI staining based cytometry (reference value: 65.2%). Format: functional. In a few lines: (§4)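 Cells were treated for 24 h, then fixed in 75% ethanol at -20 °C overnight. RNA was digested with 0.2 mg/mL RNase A for 30 min at 37 °C. Cells were stained with 50 µg/mL PI for 30 min in the dark, and DNA content was read by flow cytometry.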

The subject of test [16] is HCT-116. The test can be described thus: Induction of apoptosis in human HCT116 cells assessed as early apoptotic cells level at 2 uM incubated for 24 hrs by Annexin V-FITC/PI staining based cytometry (reference value: 1.3%). The class given is functional.
The test system of test [17] is HCT-116. The test is described as follows: Induction of apoptosis in human HCT116 cells assessed as late apoptotic cells level incubated for 48 hrs by Annexin V-FITC/PI staining based cytometry (reference value: 0.0%). Format: functional.
In test [18] the test system is HCT-116. The test is described as follows: Induction of apoptosis in Bax-/- human HCT116 cells assessed as late apoptotic cells level incubated for 48 hrs by Annexin V-FITC/PI staining based cytometry (reference value: 0.1%). The class given is functional. In a few lines: as §3
Test [19] has as its system HCT-116. The test is described as follows: Induction of apoptosis in human HCT116 cells assessed as subG1 phase cells level at 4 uM incubated for 24 hrs by […]PI staining based cytometry (reference value: 1%). The class given is functional. The gist of the method:
as §4

In the case of `CCN(CC)CCCNC(=O)c1cn(CCCc2ccccc2)c2cc(Cl)ccc2c1=O.Cl`, the Activity was 4.6% with HCT-116 [1]; 1.5% in the test with HCT-116 [3]; 87.7% with HCT-116 [4]; 80.4% with HCT-116 [5]; “Dose-dependent effect” in the test with HCT-116 [9]; “Dose-dependent effect” with HCT-116 [11]. Moreover, the Activity with HCT-116 [12] worked out at 0.8%; in the test with HCT-116 [13] it was 1.3%; in the test with HCT-116 [15], 46.7%; in the test with HCT-116 [16] it was 18.2%; in the test with HCT-116 [17] it was 3.2%; in the test with HCT-116 [18], 1.7%. In addition, the Activity in the test on HCT-116 [19] stood at 14.2%. For the same compound, the inhibition entry in the test with HCT-116 [2] is “Active”. The inhibition entry in the test on HCT-116 [6] is “inactive”. For the same compound, in the test with HCT-116 [7], the inhibition result is “Dose-dependent effect”. The result in the test with HCT-116 [8] was Active. The result in the test with HCT-116 [10] and in the test with HCT-116 [14] was inactive. Besides, the IC50 with HeLa worked out at 3.52 µM.

The term IC50 denotes the midpoint of a concentration-inhibition curve.
